# PMC5520537 (Antiviral research, 2017)
# Read-outs that look alike come from different tables or passages of the source.
# Key:
# HBV genotype D = assay: HBV replication inhibition assay in HepDES19 cells; assay type: cell-based, hepatitis B virus; details: for HBV replication inhibition, qualitative screen: 20 μM, plus-polarity DNA; for EC50: read-out: HBV replication inhibition (EC50), 3 days, plus-polarity DNA strand, average ± SD
# HBV RNaseH [1] = molecular target: T1, HBV RNaseH (Hepatitis B virus genotype D subtype ayw, UniProt P03156); details: qualitative; previously reported; ref Cai et al., 2014; cited from earlier work
# HepDES19 cells [2] = details: read-out: Toxicity in HepDES19, MTS (CC50); 72 hours; average ± SD
# HBV RNaseH [3] = molecular target: T1, HBV RNaseH; assay: Molecular beacon fluorescence RNaseH cleavage assay; assay type: biochemical; details: for Inhibition of HBV RNaseH, Molecular Beacon cleavage assay: qualitative, 0 to 500 μM compound, 2.1 μg HBV RNaseH; for Inhibition in the molecular beacon assay: 2.1 μg purified HBV RNaseH, 0 to 500 μM
# HIV replication = details: read-out: HIV replication inhibition; ref Suchaud et al., 2014; cited from earlier work
# HepDES19 cells [4] = details: read-out: Toxicity in HepDES19, LDH (CC50); 72 hours; average ± SD
# HepDES19 cells [5] = details: read-out: Toxicity in HepDES19, NR (CC50); 72 hours; average ± SD
# HBV RNaseH [6] = molecular target: T1, HBV RNaseH; assay: Oligonucleotide-directed RNA cleavage assay with purified HBV RNaseH; assay type: biochemical; details: for Inhibition of HBV RNaseH, Oligonucleotide directed cleavage assay: qualitative, compounds at 100, 60 and 20 μM, 16 previously untested compounds
# In short: (§1)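 Enzymes were His-tagged and expressed in E. coli, then nickel-affinity purified. A 32P-labelled RNA annealed to a DNA oligonucleotide was incubated with RNaseH and test compound at 42°C for 90 min. Products were gel-resolved and autoradiographed. Inhibition was scored qualitatively as dose-dependent reduction in substrate degraded.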
# huRNaseH1 = molecular target: T2, huRNaseH1 (Homo sapiens, UniProt O60930); assay: Oligonucleotide-directed cleavage assay with purified huRNaseH1; assay type: biochemical; details: 100, 60 and 20 μM
# T2 sequence (O60930 1-286): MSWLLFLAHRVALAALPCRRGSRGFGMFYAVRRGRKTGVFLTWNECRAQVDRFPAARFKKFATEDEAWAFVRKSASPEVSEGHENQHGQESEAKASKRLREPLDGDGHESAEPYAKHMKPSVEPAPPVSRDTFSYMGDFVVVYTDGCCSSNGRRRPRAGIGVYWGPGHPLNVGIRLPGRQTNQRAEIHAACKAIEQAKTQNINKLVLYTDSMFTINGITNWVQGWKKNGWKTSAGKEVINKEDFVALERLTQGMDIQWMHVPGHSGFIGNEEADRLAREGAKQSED
# In short: as §1
# HBV polymerase = HBV polymerase (Hepatitis B virus genotype D subtype ayw, UniProt P03156); assay: Endogenous polymerase reaction; assay type: biochemical; details: inhibitors at 4X EC50; #138 and #211 at 30 μM; ddTTP […]; 7 hours
# Sequence of HBV polymerase (P03156 whole entry): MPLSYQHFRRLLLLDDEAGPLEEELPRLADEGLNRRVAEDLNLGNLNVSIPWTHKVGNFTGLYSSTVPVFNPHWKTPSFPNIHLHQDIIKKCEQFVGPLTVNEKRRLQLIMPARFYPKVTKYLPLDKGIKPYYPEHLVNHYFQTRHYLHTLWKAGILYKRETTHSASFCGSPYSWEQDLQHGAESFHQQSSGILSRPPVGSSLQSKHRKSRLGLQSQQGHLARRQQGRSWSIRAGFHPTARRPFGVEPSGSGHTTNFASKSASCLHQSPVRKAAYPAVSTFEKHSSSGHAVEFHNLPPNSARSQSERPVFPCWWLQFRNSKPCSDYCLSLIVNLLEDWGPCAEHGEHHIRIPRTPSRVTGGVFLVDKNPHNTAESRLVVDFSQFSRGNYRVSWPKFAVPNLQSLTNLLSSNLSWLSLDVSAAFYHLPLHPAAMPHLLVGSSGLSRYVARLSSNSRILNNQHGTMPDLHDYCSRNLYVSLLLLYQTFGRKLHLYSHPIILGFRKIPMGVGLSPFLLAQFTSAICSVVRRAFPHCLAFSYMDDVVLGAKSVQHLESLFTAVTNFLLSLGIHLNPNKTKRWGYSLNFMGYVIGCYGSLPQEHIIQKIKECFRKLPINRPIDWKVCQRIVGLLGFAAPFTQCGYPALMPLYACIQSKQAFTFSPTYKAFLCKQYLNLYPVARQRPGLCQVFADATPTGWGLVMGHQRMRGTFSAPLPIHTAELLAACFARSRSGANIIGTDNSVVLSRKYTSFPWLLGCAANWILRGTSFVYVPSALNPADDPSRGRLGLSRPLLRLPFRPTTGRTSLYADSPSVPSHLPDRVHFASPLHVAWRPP
# T1 sequence (P03156 671-832): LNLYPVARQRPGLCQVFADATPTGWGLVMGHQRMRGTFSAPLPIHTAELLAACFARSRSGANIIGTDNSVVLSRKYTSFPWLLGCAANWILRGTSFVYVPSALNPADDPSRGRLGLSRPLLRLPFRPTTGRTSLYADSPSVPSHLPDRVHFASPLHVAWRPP
Compound,"HBV replication inhibition, qualitative screen (HBV genotype D)","Inhibition of HBV RNaseH, Oligonucleotide directed cleavage assay (HBV RNaseH [1])",CC50 (HepDES19 cells [2]),"Inhibition of HBV RNaseH, Molecular Beacon cleavage assay (HBV RNaseH [3])",CC50 (HepDES19 cells [4]),CC50 (HepDES19 cells [5]),"Inhibition of HBV RNaseH, Oligonucleotide directed cleavage assay (HBV RNaseH [6])",other results
"Cc1cc(C2CCCCC2)n(O)c(=O)c1 [Compound 41, Ciclopirox, reference compound]",− (No inhibition detected at 20 μM),− (No inhibition detected at 100 μM),–,–,–,–,–,–
O=C(Nc1ccc2c(c1)C(=O)N(O)C(=O)C2C(=O)NCc1ccc(F)cc1)c1ccccc1 (centres unmarked) [Compound 86],–,− (No inhibition detected at 100 μM),99 ± 2 µM,− (No inhibition detected at 500 μM),> 100 µM,52 ± 11 µM,–,"TI (therapeutic index, CC50(MTS)/EC50) (HBV genotype D): 71; EC50 (HBV genotype D): 1.4 ± 0.3 µM; EC50 (HIV replication): > 21 µM"
O=C(NCc1ccc(F)cc1)C1C(=O)N(O)C(=O)c2cc(Cl)ccc21 (centres unmarked) [Compound 87],–,− (No inhibition detected at 100 μM),37 ± 17 µM,− (No inhibition detected at 500 μM),52 ± 15 µM,24 ± 1 µM,–,"TI (therapeutic index, CC50(MTS)/EC50) (HBV genotype D): 8.2; EC50 (HBV genotype D): 4.5 ± 3.7 µM"
COc1ccc2c(c1)C(=O)N(O)C(=O)C2C(=O)NCc1ccc(F)cc1 (centres unmarked) [Compound 88],–,− (No inhibition detected at 100 μM),40 ± 6 µM,− (No inhibition detected at 500 μM),57 ± 6 µM,26 ± 2 µM,–,"TI (therapeutic index, CC50(MTS)/EC50) (HBV genotype D): 16; EC50 (HBV genotype D): 2.5 ± 0.5 µM"
O=C1CCC(=O)N1O [Compound 139],− (No inhibition detected at 20 μM),− (No inhibition detected at 100 μM),–,–,–,–,–,HBV replication inhibition / activity (HBV genotype D): inactive
"Cc1cc(CC(C)CC(C)(C)C)n(O)c(=O)c1.NCCO (centres unmarked) [Compound 191, Piroctone olamine, reference compound]",− (No inhibition detected at 20 μM),–,–,–,–,–,− (No inhibition detected at 100 μM),–
"O=c1[nH]c(=O)c2ccccc2[nH]1 [Compound 197, Benzoylene urea]",− (No inhibition detected at 20 μM),–,–,–,–,–,− (No inhibition detected at 100 μM),–
"Oc1nc2ccccc2nc1O [Compound 198, 2,3-dihydroxy-quinoxaline]",− (No inhibition detected at 20 μM),–,–,–,–,–,− (No inhibition detected at 100 μM),–
NN1C(=O)Cc2ccccc2C1=O [Compound 204],− (No inhibition detected at 20 μM),–,–,–,–,–,− (No inhibition detected at 100 μM),Inhibition of huRNaseH1 (huRNaseH1): detectably inhibited; HBV replication inhibition / activity (HBV genotype D): inactive
Nc1cccc(=O)[nH]1 [Compound 206],− (No inhibition detected at 20 μM),–,–,–,–,–,− (No inhibition detected at 100 μM),Inhibition of huRNaseH1 (huRNaseH1): detectably inhibited
CC(=Nc1ccccc1N)c1c(C)cc(=O)n(O)c1O [Compound 208],–,–,15 ± 7 µM,+ (Dose-dependent inhibition at ≤500 μM),12 ± 0.1 µM,13 ± 1 µM,+ (Dose-dependent inhibition at ≤100 μM),"Inhibition in the molecular beacon assay (HBV RNaseH [3]): inhibited; Inhibition of huRNaseH1 (huRNaseH1): did not inhibit; Stability in mouse liver microsomes: stable; Inhibition of RNA cleavage by the HBV RNaseH (HBV RNaseH [6]; 100, 60 and 20 μM): inhibited RNA cleavage"
"Cc1cc(COc2ccc(Oc3ccc(Cl)cc3)cc2)n(O)c(=O)c1 [Compound 211, Rilopirox, reference compound]",− (No inhibition detected at 20 μM),–,–,− (No inhibition detected at 500 μM),–,–,− (No inhibition detected at 100 μM),Inhibition in the molecular beacon assay (HBV RNaseH [3]): had no effect on the rate of substrate degradation; HBV replication inhibition / activity (HBV genotype D): inactive; Effect on 32P incorporation / HBV DNA elongation in EPR (HBV polymerase): None of the HBV inhibitors nor the two negative control compounds (#138 and 211) significantly altered incorporation
Cc1cn([C@H]2CC[C@@H](COP(=O)(O)OP(=O)(O)OP(=O)(O)O)O2)c(=O)[nH]c1=O [ddTTP],–,–,–,–,–,–,–,Effect on 32P incorporation / HBV DNA elongation in EPR (HBV polymerase): strongly inhibited
